From ChEMBL document CHEMBL2331219, “Synthesis and anti-Candida activity of novel 2-hydrazino-1,3-thiazole derivatives” (Bioorg Med Chem Lett, 2013)
≈ marks a conversion by molar mass, not a printed value.

What was measured:
Candida parapsilosis [1] = assay: Antifungal activity against anidulafungin-resistant Candida parapsilosis isolate 22019 assessed as growth inhibition after 24 to 48 hrs by CLSI microbroth dilution method; type: functional; conditions: Lodderomyces parapsilosis
In short: (§1)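 Microbroth dilution per CLSI M27-A3. Isolates subcultured for purity, incubated at 35 °C; five colonies >1 mm suspended in saline, adjusted to 0.5 × 10³ to 2.5 × 10³ in RPMI 1640 buffered to pH 7.0 with 0.165 M MOPS. Compounds diluted in RPMI to final […]. Read visually after 24 h and 48 h at 35 °C; MIC judged by turbidity against drug-free growth control.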

Candida parapsilosis [2] = assay: Antifungal activity against anidulafungin-resistant Candida parapsilosis ANF8 assessed as growth inhibition after 24 to 48 hrs by CLSI microbroth dilution method; type: functional; conditions: Lodderomyces parapsilosis; in short: as §1
Nakaseomyces glabratus [3] = assay: Antifungal activity against fluconazole-resistant Candida glabrata isolate 6258 assessed as growth inhibition after 24 to 48 hrs by CLSI microbroth dilution method; type: functional; in short: as §1
Nakaseomyces glabratus [4] = assay: Antifungal activity against voriconazole-resistant Candida glabrata clinical isolate 730 assessed as growth inhibition after 24 to 48 hrs by CLSI microbroth dilution method; type: functional; in short: as §1
Nakaseomyces glabratus [5] = assay: Antifungal activity against voriconazole-resistant Candida glabrata clinical isolate 724 assessed as growth inhibition after 24 to 48 hrs by CLSI microbroth dilution method; type: functional; in short: as §1
Candida albicans [6] = assay: Antifungal activity against azole-resistant Candida albicans clinical isolate 7.O.A assessed as growth inhibition after 24 to 48 hrs by CLSI microbroth dilution method; type: functional; in short: as §1
Candida albicans [7] = assay: Antifungal activity against fluconazole-resistant Candida albicans clinical isolate 5.O.A assessed as growth inhibition after 24 to 48 hrs by CLSI microbroth dilution method; type: functional; in short: as §1
Candida albicans [8] = assay: Antifungal activity against caspofungin-resistant Candida albicans assessed as growth inhibition after 24 to 48 hrs by CLSI microbroth dilution method
[9] = Cytotoxicity against mouse NIH/3T3 cells assessed as cell viability at 62.5 ug/mL after 24 hrs by MTT assay relative to control; type: cell-based, NIH3T3; conditions: read-out: Activity
In short: (§2)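 NIH/3T3 fibroblasts kept in DMEM with 10% fetal calf serum, penicillin/streptomycin, 37 °C, 5% CO2. Cells seeded at 2 × 10⁴ cells/mL, grown 24 h, then given compound (DMSO stock diluted in medium, final DMSO <0.1%) for 24 h. MTT at 0.5 mg/mL final added for 4 h, formazan dissolved in DMSO, absorbance read at 540 nm. Triplicate wells, mean ± SD, assay run twice.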

[10] = Cytotoxicity against mouse NIH/3T3 cells assessed as cell viability at 31.3 ug/mL after 24 hrs by MTT assay relative to control; type: cell-based, NIH3T3; conditions: read-out: Activity; in short: as §2
[11] = Cytotoxicity against mouse NIH/3T3 cells assessed as cell viability at 1 ug/mL after 24 hrs by MTT assay relative to control; type: cell-based, NIH3T3; conditions: read-out: Activity; in short: as §2
[12] = Cytotoxicity against mouse NIH/3T3 cells assessed as cell viability at 0.5 ug/mL after 24 hrs by MTT assay relative to control; type: cell-based, NIH3T3; conditions: read-out: Activity; in short: as §2
[13] = Aqueous solubility in PBS buffer at pH 7.0; type: physicochemical

Compound | MIC (Candida parapsilosis [1]) | MIC (Candida parapsilosis [2]) | MIC (Nakaseomyces glabratus [3]) | MIC (Nakaseomyces glabratus [4]) | MIC (Nakaseomyces glabratus [5]) | MIC (Candida albicans [6]) | MIC (Candida albicans [7]) | MIC (Candida albicans [8]) | viability at 24 h, 62.5 ug/mL [9] | viability at 24 h, 31.3 ug/mL [10] | viability at 24 h, 1 ug/mL [11] | viability at 24 h, 0.5 ug/mL [12] | solubility [13]
C/C(=N\Nc1nc([C@@H]2CCCN2C(=O)OCc2ccccc2)cs1)c1ccc2c(c1)CCC2 | > 16 µg/mL | > 16 µg/mL | > 16 µg/mL | > 16 µg/mL | > 16 µg/mL | > 16 µg/mL | > 16 µg/mL | > 16 µg/mL | – | – | – | – | –
C/C(=N\Nc1nc([C@H](C)N)cs1)c1ccc2c(c1)CCC2 | 8 µg/mL (≈ 26.6 µM) | 0.5 µg/mL (≈ 1.66 µM) | 0.125 µg/mL (≈ 0.416 µM) | 8 µg/mL (≈ 26.6 µM) | 8 µg/mL (≈ 26.6 µM) | > 16 µg/mL | > 16 µg/mL | 16 µg/mL (≈ 53.3 µM) | 32.4% | 36.2% | 92.6% | 93.6% | 700 µM (≈ 210 µg/mL)
C/C(=N\Nc1nc([C@@H](N)Cc2ccccc2)cs1)c1ccc2c(c1)CCC2 | > 16 µg/mL | > 16 µg/mL | > 16 µg/mL | > 16 µg/mL | > 16 µg/mL | > 16 µg/mL | > 16 µg/mL | > 16 µg/mL | – | – | – | – | 150 µM (≈ 56.5 µg/mL)
C/C(=N\Nc1nc([C@@H]2CCCN2)cs1)c1ccc2c(c1)CCC2 | > 16 µg/mL | > 16 µg/mL | > 16 µg/mL | 16 µg/mL (≈ 49 µM) | > 16 µg/mL | > 16 µg/mL | > 16 µg/mL | > 16 µg/mL | – | – | – | – | 900 µM (≈ 294 µg/mL)
COc1ccc(O)c(-c2csc(N/N=C(/C)C3CCc4ccccc43)n2)c1 (centres undefined) | > 16 µg/mL | > 16 µg/mL | > 16 µg/mL | 16 µg/mL (≈ 42.2 µM) | > 16 µg/mL | > 16 µg/mL | > 16 µg/mL | > 16 µg/mL | – | – | – | – | < 50 µM
COc1ccc(O)c(-c2csc(N/N=C/c3ccc4c(c3)OCO4)n2)c1 | > 16 µg/mL | > 16 µg/mL | > 16 µg/mL | > 16 µg/mL | > 16 µg/mL | > 16 µg/mL | > 16 µg/mL | > 16 µg/mL | – | – | – | – | –
COc1ccc(O)c(-c2csc(NN=C3CCCCC3)n2)c1 | 16 µg/mL (≈ 50.4 µM) | > 16 µg/mL | 16 µg/mL (≈ 50.4 µM) | 8 µg/mL (≈ 25.2 µM) | > 16 µg/mL | > 16 µg/mL | > 16 µg/mL | > 16 µg/mL | – | – | – | – | –
COc1ccc(O)c(-c2csc(N/N=C/c3ccc4ccccc4c3)n2)c1 | > 16 µg/mL | > 16 µg/mL | > 16 µg/mL | > 16 µg/mL | > 16 µg/mL | 2 µg/mL (≈ 5.33 µM) | > 16 µg/mL | > 16 µg/mL | 52.7% | 45.3% | 69.2% | 83.7% | –
COc1ccc(O)c(-c2csc(N/N=C/c3c[nH]c4ccccc34)n2)c1 | > 16 µg/mL | 0.25 µg/mL (≈ 0.686 µM) | > 16 µg/mL | 0.5 µg/mL (≈ 1.37 µM) | > 16 µg/mL | 0.5 µg/mL (≈ 1.37 µM) | 0.25 µg/mL (≈ 0.686 µM) | 2 µg/mL (≈ 5.49 µM) | 50.2% | 70.6% | 80.6% | 91.9% | –
COc1ccc(O)c(-c2csc(N/N=C/c3cnc4ccccn34)n2)c1 | > 16 µg/mL | > 16 µg/mL | > 16 µg/mL | > 16 µg/mL | > 16 µg/mL | > 16 µg/mL | > 16 µg/mL | > 16 µg/mL | – | – | – | – | –
COc1ccc(O)c(-c2csc(N/N=C/c3cc4ccccc4o3)n2)c1 | > 16 µg/mL | > 16 µg/mL | > 16 µg/mL | > 16 µg/mL | > 16 µg/mL | > 16 µg/mL | > 16 µg/mL | > 16 µg/mL | – | – | – | – | –
